Measurements as given in ChEMBL document CHEMBL1944602, “Synthesis and biological characterisation of sirtuin inhibitors based on the tenovins” (Bioorg Med Chem, 2012).
Converted amounts (≈) assume the structure as drawn. The source made the active and inactive calls. The calls are words filed in the database; no cut-off is given here.

Assays:
[1] = target: T1, NAD-dependent protein deacetylase sirtuin-1 (Homo sapiens) (UniProt Q96EB6); test: Inhibition of SirT1 in human ARN8 cells assessed as p53 activation at 10 uM by beta-galactosidase reporter gene assay relative to control; format: cell-based
T1 sequence (whole entry): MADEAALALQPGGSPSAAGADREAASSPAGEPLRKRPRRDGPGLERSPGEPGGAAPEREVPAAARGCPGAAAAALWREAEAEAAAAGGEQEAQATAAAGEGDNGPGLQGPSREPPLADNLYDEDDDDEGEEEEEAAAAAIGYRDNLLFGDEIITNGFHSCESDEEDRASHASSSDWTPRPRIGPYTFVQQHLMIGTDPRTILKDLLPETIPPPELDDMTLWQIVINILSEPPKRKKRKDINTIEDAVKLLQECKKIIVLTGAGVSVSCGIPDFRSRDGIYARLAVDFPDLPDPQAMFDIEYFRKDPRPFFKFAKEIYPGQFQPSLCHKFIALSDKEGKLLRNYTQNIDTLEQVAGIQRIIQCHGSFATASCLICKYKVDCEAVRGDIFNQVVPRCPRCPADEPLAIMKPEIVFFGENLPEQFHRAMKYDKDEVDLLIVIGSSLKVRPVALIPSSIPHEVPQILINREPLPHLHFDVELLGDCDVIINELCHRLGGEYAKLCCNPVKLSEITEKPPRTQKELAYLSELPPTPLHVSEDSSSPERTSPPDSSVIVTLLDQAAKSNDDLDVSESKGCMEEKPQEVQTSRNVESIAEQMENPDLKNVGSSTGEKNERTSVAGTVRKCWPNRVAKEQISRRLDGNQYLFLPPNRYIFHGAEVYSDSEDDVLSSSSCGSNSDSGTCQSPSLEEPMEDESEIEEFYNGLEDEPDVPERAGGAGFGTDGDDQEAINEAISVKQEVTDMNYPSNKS
Procedure, shortened: (§1)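 p53-dependent transcription measured with a beta-galactosidase reporter in ARN8 cells, run in triplicate. Read-out is the ratio of signal in treated cells to DMSO-control cells, given to 2 significant figures; a positive or negative activity call is also recorded.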

[2] = target: T1, NAD-dependent protein deacetylase sirtuin-1 (Homo sapiens); test: Inhibition of SirT1 in human ARN8 cells assessed as p53 activation at 20 uM by beta-galactosidase reporter gene assay; format: cell-based; procedure, shortened: as §1
[3] = target: T1, NAD-dependent protein deacetylase sirtuin-1 (Homo sapiens); test: Inhibition of SirT1 in human ARN8 cells assessed as p53 activation at 10 uM by beta-galactosidase reporter gene assay; format: cell-based; procedure, shortened: as §1
[4] = target: T1, NAD-dependent protein deacetylase sirtuin-1 (Homo sapiens); test: Inhibition of recombinant human SitT1 at 60 uM by Fluor de Lys fluorescence assay
Procedure, shortened: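 Human recombinant SirT1 deacetylation measured with the Fluor de Lys fluorescence kit at a fixed 60 µM inhibitor. Tested on two separate occasions; percent inhibition reported as a mean weighted to the standard error.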

[5] = target: T2, NAD-dependent protein deacetylase sirtuin-2 (Homo sapiens, UniProt Q8IXJ6); test: Inhibition of recombinant human SitT2 by Fluor de Lys fluorescence assay
T2 sequence (Q8IXJ6 whole entry): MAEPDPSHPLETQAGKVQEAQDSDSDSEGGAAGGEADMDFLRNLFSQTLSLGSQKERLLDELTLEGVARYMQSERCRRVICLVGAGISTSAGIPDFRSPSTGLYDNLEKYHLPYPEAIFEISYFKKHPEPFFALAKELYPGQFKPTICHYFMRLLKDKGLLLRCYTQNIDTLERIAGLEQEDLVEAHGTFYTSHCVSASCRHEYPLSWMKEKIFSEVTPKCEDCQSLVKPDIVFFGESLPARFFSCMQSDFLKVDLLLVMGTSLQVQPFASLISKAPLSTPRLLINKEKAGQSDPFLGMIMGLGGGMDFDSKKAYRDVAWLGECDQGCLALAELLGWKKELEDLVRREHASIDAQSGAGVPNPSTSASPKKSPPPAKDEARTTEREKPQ

[6] = target: T1, NAD-dependent protein deacetylase sirtuin-1 (Homo sapiens); test: Inhibition of SirT1 in human ARN8 cells assessed as p53 activation at 20 uM by beta-galactosidase reporter gene assay relative to control; format: cell-based; procedure, shortened: as §1
[7] = target: T3, NAD-dependent protein deacetylase sirtuin-1 (Homo sapiens, UniProt Q96EB6); test: Inhibition of recombinant human SitT1 by Fluor de Lys fluorescence assay
T3 sequence (Q96EB6 whole entry): T1 sequence (whole entry)

[8] = target: T1, NAD-dependent protein deacetylase sirtuin-1 (Homo sapiens); test: Inhibition of SirT1 in human ARN8 cells assessed as p53 activation at 5 uM by beta-galactosidase reporter gene assay relative to control; format: cell-based; procedure, shortened: as §1
[9] = target: T1, NAD-dependent protein deacetylase sirtuin-1 (Homo sapiens); test: Inhibition of SirT1 in human ARN8 cells assessed as p53 activation at 5 uM by beta-galactosidase reporter gene assay; format: cell-based; procedure, shortened: as §1
[10] = Solubility of the compound in water by UV spectrophotometry; format: physicochemical
Procedure, shortened: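 Extinction coefficient from absorbance at 273 nm of a 7-point 2-fold dilution series in acetonitrile; DMSO used first where needed. Coefficient taken from the slope of absorbance against molar concentration. Used to find the actual concentration of a nominal 100 µM aqueous solution made from 40 mM DMSO stock.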

[11] = target: T1, NAD-dependent protein deacetylase sirtuin-1 (Homo sapiens); test: Inhibition of SirT1 assessed as increase in p53 expression in human MCF7 cells at 5 uM after 6 hrs by Western blotting; format: cell-based
Procedure, shortened: (§2)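 MCF-7 cells grown in DMEM with 10% FCS and gentamycin, seeded at 2 × 10⁵ per well on collagen-coated plates and incubated 42 h at 37 °C in 5% CO2. Compound in DMSO was added for 6 h. Lysis in LDS buffer, protein equalised by BCA, 4–12% bis-tris SDS-PAGE, PVDF blot. Total p53 detected with DO.1, PCNA as loading control, ECL detection. Scored semi-quantitatively against untreated level.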

[12] = target: T1, NAD-dependent protein deacetylase sirtuin-1 (Homo sapiens); test: Inhibition of SirT1 assessed as increase in p53 expression in human MCF7 cells at 10 uM after 6 hrs by Western blotting; format: cell-based; procedure, shortened: as §2
[13] = target: T1, NAD-dependent protein deacetylase sirtuin-1 (Homo sapiens); test: Inhibition of SirT1 assessed as increase in p53 expression in human MCF7 cells at 2 uM after 6 hrs by Western blotting; format: cell-based; procedure, shortened: as §2

Compound | fold change (FC) [1] | inhibition [2] | inhibition [3] | inhibition [4] | IC50 [5] | fold change (FC) [6] | IC50 [7] | fold change (FC) [8] | inhibition [9] | solubility [10] | inhibition [11] | inhibition [12] | inhibition [13]
CN(C)CCCCNC(=O)c1ccc(NC(=S)NC(=O)c2ccc(C(C)(C)C)cc2)cc1 | 3.9 | Active | Active | 72.5% | 12.4 µM | 5.5 | 17.9 µM | – | – | – | – | – | –
CN(C)CCCCC(=O)Nc1ccc(NC(=S)NC(=O)c2ccccc2)cc1 | 0.97 | inactive | inactive | 3.5% | > 90 µM | 0.92 | > 90 µM | 1.1 | inactive | – | – | – | –
CN(C)CCCCC(=O)Nc1ccc(NC(=S)NC(=O)c2cccc(Br)c2)cc1 | 1.2 | – | inactive | 70.5% | – | 1.2 | – | 1.1 | inactive | – | – | – | –
CC(=O)Nc1ccc(NC(=S)NC(=O)c2ccc(C(C)(C)C)cc2)cc1 | – | – | – | – | – | – | – | – | – | 0.12 µg/mL (≈ 0.325 µM) | Active | Active | Active
CN(C)CCCCC(=O)Nc1ccc(NC(=S)NC(=O)c2ccc(Cl)c(Cl)c2)cc1 | 1.1 | inactive | inactive | 8.1% | – | 0.97 | – | 1.04 | inactive | – | – | – | –
Cc1ccccc1C(=O)NC(=S)Nc1ccc(NC(=O)CCCCN(C)C)cc1 | 0.98 | inactive | inactive | 9.9% | 42.5 µM | 0.84 | > 90 µM | 0.99 | inactive | – | – | – | –
CN(C)CCCCCCCC(=O)Nc1ccc(NC(=S)NC(=O)c2ccc(C(C)(C)C)cc2)cc1.Cl | – | – | – | 70.9% | 41.7 µM | – | – | – | – | > 1.01 µg/mL | Active | Active | Active
CN(C)CCCCCC(=O)Nc1ccc(NC(=S)NC(=O)c2ccc(C(C)(C)C)cc2)cc1.Cl | – | – | – | 96.2% | 21.3 µM | – | – | – | – | > 0.97 µg/mL | Active | Active | Active
CCCCCc1ccc(C(=O)NC(=S)Nc2ccc(NC(=O)CCCCN(C)C)cc2)cc1 | 1.1 | – | inactive | 73.2% | 5.6 µM | 1.2 | 36.7 µM | 1.1 | inactive | – | – | – | –
CN(C)CCCCC(=O)Nc1ccc(NC(=O)NC(=O)c2ccc(C(C)(C)C)cc2)cc1 | 7.3 | Active | Active | 93.6% | 88.4 µM | 6.5 | 21.7 µM | 6.9 | Active | – | – | – | –
CN(C)CCCCC(=O)Nc1ccc(NC(=S)NC(=O)c2cccc(Cl)c2)cc1 | 1.1 | inactive | inactive | 29.2% | – | 1 | – | 1.1 | inactive | – | – | – | –
COc1ccc(C(=O)NC(=S)Nc2ccc(NC(=O)CCCCN(C)C)cc2)cc1 | 1.1 | inactive | inactive | 48.5% | 50.6 µM | 1.12 | > 90 µM | 1 | inactive | – | – | – | –
CN(C)CCCCC(=O)Nc1ccc(NC(=S)NC(=O)c2ccc(C(C)(C)C)c(Br)c2)cc1 | 1.1 | Active | inactive | 93.5% | – | 1.4 | – | 1.1 | inactive | – | – | – | –
CC(C)c1ccc(C(=O)NC(=S)Nc2ccc(NC(=O)CCCCN(C)C)cc2)cc1 | 11.1 | Active | Active | 52.9% | 5.71 µM | 12 | 42.7 µM | 8.7 | Active | – | – | – | –
CN(C)CCCCC(=O)Nc1ccc(NC(=S)NC(=O)c2ccccc2Cl)cc1 | 1.1 | inactive | inactive | 29.3% | > 90 µM | 1.2 | > 90 µM | 1.2 | inactive | – | – | – | –
CCCc1ccc(C(=O)NC(=S)Nc2ccc(NC(=O)CCCCN(C)C)cc2)cc1 | 1.5 | Active | Active | 50.9% | 7.85 µM | 2.4 | 60.2 µM | 1 | inactive | – | – | – | –
CN(C)CCCCC(=O)Nc1ccc(NC(=S)NC(=O)c2ccc(Br)cc2)cc1 | 1.1 | inactive | inactive | 13.5% | 55 µM | 1.01 | > 90 µM | 1 | inactive | – | – | – | –
COc1cccc(C(=O)NC(=S)Nc2ccc(NC(=O)CCCCN(C)C)cc2)c1 | 1.1 | inactive | inactive | 25.3% | – | 1.2 | – | 1.1 | inactive | – | – | – | –
CN(C)CCCCC(=O)Nc1ccc(NC(=S)NC(=O)c2ccc(Cl)cc2)cc1 | 1.2 | inactive | inactive | 53.4% | > 90 µM | 1.01 | > 90 µM | 1.1 | inactive | – | – | – | –
Cc1ccc(C(=O)NC(=S)Nc2ccc(NC(=O)CCCCN(C)C)cc2)cc1 | 1.1 | inactive | inactive | 47.3% | > 90 µM | 1.1 | > 90 µM | 1.2 | inactive | – | – | – | –
Cc1cccc(C(=O)NC(=S)Nc2ccc(NC(=O)CCCCN(C)C)cc2)c1 | 0.89 | inactive | inactive | 5.2% | > 90 µM | 0.89 | > 90 µM | 0.94 | inactive | – | – | – | –
CN(C)CCCCC(=O)Nc1ccc(N(C)C(=S)NC(=O)c2ccc(C(C)(C)C)cc2)cc1 | – | – | – | 6.6% | – | – | – | – | – | – | inactive | inactive | inactive
